From ChEMBL document CHEMBL1137668, “Activities of several classes of acyclic nucleoside phosphonates against camelpox virus replication in different cell culture models” (Antimicrob Agents Chemother, 2007)
pEC50: −log10 of the molar value. Activity calls are given as the source filed them. The rule behind the calls is not given here.

Assays:
Camelpox virus [1] = assay: Antiviral activity against Camelpox virus CML1 infected in HEL299 cells assessed as inhibition of virus-induced cytopathic effect after 6 days by Giemsa staining; format: functional, organism-based; conditions: CML1, HEL 299, 144 h
Camelpox virus [2] = assay: Antiviral activity against Camelpox virus CML14 infected in HEL299 cells assessed as inhibition of virus-induced cytopathic effect after 6 days by Giemsa staining; format: functional, organism-based; conditions: CML14, HEL 299, 144 h
[3] = Cytotoxicity against HEL299 cells after 4 days by Z1 Coulter counting analysis; format: cell-based, HEL 299; conditions: human; for CC50 at 96 h: HEL299 cells
In short: (§1)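 Cell growth inhibition: HEL cells were seeded at 3.5 × 10³ per well and PHKs at 5 × 10³ per well. Serial dilutions were added in duplicate after 1 day (HEL) or 3 days (PHK). After 4 days with compound, cells were trypsinized and counted with a Coulter counter (8 μm lower limit). CC50 is the concentration reducing growth by 50%, mean ± SD of at least two experiments.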

[4] = Selectivity index, ratio of CC50 for HEL299 cells to EC50 for Camelpox virus CML1 infected in HEL299 cells; format: toxicity, cell-based, HEL 299; conditions: human; for selectivity ratio: HEL299 cells, read-out: Ratio CC50/IC50
[5] = Selectivity index, ratio of CC50 for HEL299 cells to EC50 for Camelpox virus CML14 infected in HEL299 cells; format: toxicity, cell-based, HEL 299; conditions: human; for selectivity ratio: HEL299 cells, read-out: Ratio CC50/IC50
Camelpox virus [6] = assay: Antiviral activity against Camelpox virus CML1 infected in human PHK assessed as inhibition of virus-induced cytopathic effect after 6 days by Giemsa staining; format: functional, organism-based; conditions: CML1, 144 h
Camelpox virus [7] = assay: Antiviral activity against Camelpox virus CML14 infected in human PHK assessed as inhibition of virus-induced cytopathic effect after 6 days by Giemsa staining; format: functional, organism-based; conditions: CML14, 144 h
[8] = Cytotoxicity against human PHK after 4 days by Z1 Coulter counting analysis; conditions: for CC50 at 96 h: PHK cells; in short: as §1
[9] = Selectivity index, ratio of CC50 for human PHK to EC50 for Camelpox virus CML1 infected in human PHK
[10] = Selectivity index, ratio of CC50 for human PHK to EC50 for Camelpox virus CML14 infected in human PHK
Camelpox virus [11] = assay: Antiviral activity against Camelpox virus CML1 infected in HEL299 cells assessed as reduction in viral titer after 6 days postinfection by virus yield reduction assay; format: functional; conditions: HEL 299
Camelpox virus [12] = assay: Antiviral activity against Camelpox virus CML14 infected in HEL299 cells assessed as reduction in viral titer after 6 days postinfection by virus yield reduction assay; format: functional; conditions: for Activity: HEL 299
Camelpox virus [13] = assay: Antiviral activity against Camelpox virus CML1 infected in human PHK assessed as reduction in viral titer after 6 days postinfection by virus yield reduction assay; format: functional
Camelpox virus [14] = assay: Antiviral activity against Camelpox virus CML14 infected in human PHK assessed as reduction in viral titer after 6 days postinfection by virus yield reduction assay; format: functional
Camelpox virus [15] = assay: Antiviral activity against Camelpox virus CML1 infected in HEL299 cells assessed as suppression of viral replication at 73 uM after 6 days postinfection by virus yield reduction assay; format: functional, organism-based; conditions: HEL 299
Camelpox virus [16] = assay: Antiviral activity against Camelpox virus CML14 infected in HEL299 cells assessed as suppression of viral replication at 73 uM after 6 days postinfection by virus yield reduction assay; format: functional, organism-based; conditions: HEL 299
Camelpox virus [17] = assay: Antiviral activity against Camelpox virus CML1 infected in human PHK assessed as suppression of viral replication at 73 uM after 6 days postinfection by virus yield reduction assay; format: functional, organism-based
Camelpox virus [18] = assay: Antiviral activity against Camelpox virus CML14 infected in human PHK assessed as suppression of viral replication at 73 uM after 6 days postinfection by virus yield reduction assay; format: functional, organism-based
Camelpox virus [19] = assay: Antiviral activity against Camelpox virus CML1 infected in differentiated human PHK raft culture assessed as reduction in viral titer determined in HEL299 cells treated after 7 days postinfection by virus yield reduction assay; format: functional; conditions: CML1, HEL 299, 168 h
Camelpox virus [20] = assay: Antiviral activity against Camelpox virus CML1 infected in human PHK epithelial raft culture assessed as inhibition of virus-induced cytopathic effect at 1.8 uM after 7 days postinfection; format: functional, organism-based
Camelpox virus [21] = assay: Antiviral activity against Camelpox virus CML1 infected in human PHK raft culture assessed as inhibition of virus-induced cytopathic effect at 7 uM treated after 7 days postinfection; format: functional, organism-based
Camelpox virus [22] = assay: Antiviral activity against Camelpox virus CML1 infected in human PHK raft culture assessed as inhibition of virus-induced cytopathic effect at 18 uM treated after 7 days postinfection; format: functional, organism-based
[23] = Cytotoxicity against differentiated epithelium of human PHK raft culture at 5 ug/ml after 4 days by Z1 Coulter counting analysis; conditions: 96 h
[24] = Cytotoxicity against differentiated epithelium of human PHK raft culture at 76 uM after 4 days by Z1 Coulter counting analysis; conditions: 96 h
Camelpox virus [25] = assay: Antiviral activity against Camelpox virus CML1 infected in human PHK raft culture assessed as complete protection of differentiated cells against viral replication at 72 uM after 7 days postinfection; format: functional, organism-based
Camelpox virus [26] = assay: Antiviral activity against Camelpox virus CML1 infected in HEL299 cells assessed as inhibition of viral replication at 5 to 13 uM after 6 days postinfection by virus yield reduction assay; format: functional, HEL 299; set-up: scale not given: the % may be the effect or the level left
Camelpox virus [27] = assay: Antiviral activity against Camelpox virus CML14 infected in HEL299 cells assessed as inhibition of viral replication at 5 to 13 uM after 6 days postinfection by virus yield reduction assay; format: functional, HEL 299; set-up: scale not given: the % may be the effect or the level left
Camelpox virus [28] = assay: Antiviral activity against Camelpox virus CML1 infected in human PHK assessed as inhibition of viral replication at 5 to 13 uM after 6 days postinfection by virus yield reduction assay; format: functional; set-up: scale not given: the % may be the effect or the level left
Camelpox virus [29] = assay: Antiviral activity against Camelpox virus CML14 infected in human PHK assessed as inhibition of viral replication at 5 to 13 uM after 6 days postinfection by virus yield reduction assay; format: functional; set-up: scale not given: the % may be the effect or the level left
Camelpox virus [30] = assay: Antiviral activity against Camelpox virus CML1 infected in differentiated human PHK raft culture assessed as inhibition of viral replication at 6 uM treated after 7 days postinfection by virus yield reduction assay; format: functional, organism-based
Camelpox virus [31] = assay: Antiviral activity against Camelpox virus CML1 infected in HEL299 cells assessed as complete inhibition of viral replication at 0.4 uM after 6 days postinfection by virus yield reduction assay; format: functional, organism-based; conditions: HEL 299
Camelpox virus [32] = assay: Antiviral activity against Camelpox virus CML14 infected in HEL299 cells assessed as complete inhibition of viral replication at 0.4 uM after 6 days postinfection by virus yield reduction assay; format: functional, organism-based; conditions: HEL 299
Camelpox virus [33] = assay: Antiviral activity against Camelpox virus CML1 infected in human PHK assessed as complete inhibition of viral replication at 4 uM after 6 days postinfection by virus yield reduction assay; format: functional, organism-based
Camelpox virus [34] = assay: Antiviral activity against Camelpox virus CML14 infected in human PHK assessed as complete inhibition of viral replication at 4 uM after 6 days postinfection by virus yield reduction assay; format: functional, organism-based
Camelpox virus [35] = assay: Antiviral activity against Camelpox virus CML1 infected in human PHK raft culture assessed as inhibition of viral replication at 38 uM after 7 days postinfection by virus yield reduction assay; format: functional, organism-based
[36] = Cytotoxicity against differentiated epithelium of human PHK raft culture at 38 uM after 4 days by Z1 Coulter counting analysis; conditions: 96 h
Camelpox virus [37] = assay: Antiviral activity against Camelpox virus CML1 infected in human PHK raft culture assessed as inhibition of virus-induced cytopathic effect at 9 uM after 7 days postinfection; format: functional, organism-based

Row | SMILES | pEC50 (Camelpox virus [1]) | pEC50 (Camelpox virus [2]) | CC50 at 96 h [3] [µM] | selectivity ratio [4] | selectivity ratio [5] | pEC50 (Camelpox virus [6]) | pEC50 (Camelpox virus [7]) | CC50 at 96 h [8] [µM] | Ratio CC50/IC50 [9] | Ratio CC50/IC50 [10] | Activity (Camelpox virus [11]) | Activity (Camelpox virus [12]) | Activity (Camelpox virus [13]) | Activity (Camelpox virus [14]) | Activity (Camelpox virus [15]) | Activity (Camelpox virus [16]) | Activity (Camelpox virus [17]) | Activity (Camelpox virus [18]) | EC99 (Camelpox virus [19]) [µM] | also measured
1 | Nc1ncn(C[C@@H](CO)OCP(=O)(O)O)c(=O)n1 | 4.91 | 4.92 | 550 | 45 | 46 | 4.83 | 5.01 | 71 | 5 | 7 | Dose-dependent effect | Dose-dependent effect | Dose-dependent effect | Dose-dependent effect | Active | Active | Active | Active | 16 | Activity (Camelpox virus [20]): inactive; Activity (Camelpox virus [21]): inactive; Activity (Camelpox virus [22]): inactive; Activity [23]: Toxic
2 | Nc1ncnc(=O)n1C[C@H]1COP(=O)(O)CO1 | 5.37 | 5.52 | 143 | 33 | 48 | 4.74 | 4.83 | 34 | 2 | 2 | Dose-dependent effect | Dose-dependent effect | Dose-dependent effect | Dose-dependent effect | Active | Active | Active | Active | 67 | Activity [24]: Non-toxic; Activity (Camelpox virus [25]): Active
3 | Nc1nccc2c1ncn2C[C@@H](CO)OCP(=O)(O)O | 5.82 | 5.77 | 30 | 20 | 18 | 5.51 | 5.68 | 0.3 | 0.1 | 0.1 | Dose-dependent effect | Dose-dependent effect | Dose-dependent effect | Dose-dependent effect |  |  |  |  |  | Activity (Camelpox virus [26]): 99%; Activity (Camelpox virus [27]): 99%; Activity (Camelpox virus [28]): 99%; Activity (Camelpox virus [29]): 99%
4 | Nc1nc(N)c2ncn(C[C@@H](CO)OCP(=O)(O)O)c2n1 | 6.70 | 6.22 | 45 | 249 | 70 | 6.10 | 5.92 | 2 | 2 | 1 | Dose-dependent effect | Dose-dependent effect | Dose-dependent effect | Dose-dependent effect |  |  |  |  |  | EC99 (Camelpox virus [12]; CML14, HEL 299, 144 h): 1 µM; EC99 (Camelpox virus [14]; CML14, 144 h): 2 µM; Activity (Camelpox virus [30]): Active
5 | CCCCCCCCCCCCCCCCOCCO[PH]1(O)CO[C@@H](Cn2c(N)ncnc2=O)CO1 |  |  |  |  |  |  |  |  |  |  |  | Dose-dependent effect | Dose-dependent effect | Dose-dependent effect |  |  |  |  |  | CC50 ([3]; hel 299, 96 h): 79 µM; Ratio CC50/IC50 ([4]; hel 299): 10; Ratio CC50/IC50 ([5]; hel 299): 12; CC50 ([8]; 96 h): 54 µM; Activity (Camelpox virus [31]): Active; Activity (Camelpox virus [32]): Active; Activity (Camelpox virus [33]): Active; Activity (Camelpox virus [34]): Active; Activity (Camelpox virus [35]): Active; Activity [36]: Toxic; Activity (Camelpox virus [37]): inactive
